Source: ChEMBL document CHEMBL3272089, “Synthesis and antitumor activity of dihydro-5-azacytidine, a hydrolytically stable analogue of 5-azacytidine” (J Med Chem, 1977)
Active and inactive are the calls of the source. The rule behind the calls is not given here.

What was measured:
[1] = Therapeutic index, ratio of toxicity in ip dosed mouse allografted with mouse L1210 cells assessed as optimal dose required for maximum increase in life span to antitumor activity against mouse L1210 cells allografted in ip dosed mouse assessed as lowest dose required for 40% increase in life span; assay type: organism-based; details: in vivo, read-out: TI
How it was run: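 Mice tumored ip with L1210 and treated ip on days 1-9 (QD1-9) with drug in 0.9% saline, using serial twofold dose dilutions. Survival gain over untreated controls was expressed as % ILS. Dose-response relationships came from five QD1-9 experiments. TI = optimal dose for maximum % ILS ÷ lowest dose giving 40% ILS.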

[2] = tested on: P388; experiment: Antitumor activity against mouse P388 cells allografted in ip dosed mouse assessed as dose required for maximal activity administered qd from day 1 to day 9 post tumor implantation; assay type: functional
How it was run: (§1)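 Tumour cells were implanted ip (intracerebrally for IC-L1210), with the compound given in 0.9% saline ip, or orally to nonfasting mice in PO-L1210. Dose–response series each halved the preceding dose, expressed as mg/kg per injection. Activity was read as % increase in life-span (% ILS) over untreated controls, and from this the minimum, optimal and maximum active doses were taken.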

[3] = tested on: L1210; experiment: Antitumor activity against mouse L1210 cells allografted in ip dosed mouse assessed as dose required for minimal activity administered qd on day 1, 5 and 9 post tumor implantation; assay type: functional; details: 24 h, read-out: MED; how it was run: as §1
[4] = tested on: L1210; experiment: Antitumor activity against mouse L1210 cells allografted in ip dosed mouse assessed as increase in life span at optimal dose administered qd from day 1 to day 9 post intracerebral tumor implantation relative to control; assay type: functional
How it was run: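 L1210 cells implanted intracerebrally in mice. Drug given ip in 0.9% saline, dose-response in twofold dose steps (mg/kg per injection). Antitumor effect as % increase in life-span over untreated controls at the optimal dose. Test minus control body-weight change recorded on day 5.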

[5] = Drug degradation in 1 N ammonium hydroxide solution assessed as l-beta-D-Ribofuranosyl-3-guanylurea level; assay type: physicochemical
[6] = tested on: L1210; experiment: Antitumor activity against mouse L1210 cells allografted in ip dosed mouse assessed as dose required for maximal activity administered qd on day 1, 5 and 9 post tumor implantation; assay type: functional; how it was run: as §1
[7] = tested on: L1210; experiment: Antitumor activity against mouse L1210 cells allografted in po dosed mouse assessed as dose required for minimal activity administered qd from day 1 to day 9 post tumor implantation; assay type: functional; details: read-out: MED; how it was run: as §1
[8] = tested on: L1210; experiment: Antitumor activity against mouse L1210 cells allografted in po dosed mouse assessed as increase in life span at optimal dose administered qd from day 1 to day 9 post tumor implantation relative to control; assay type: functional
How it was run: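 Mice bearing ip-implanted L1210 were dosed orally, nonfasting, with compound in 0.9% saline. Dose-response in twofold steps, mg/kg per dose. % ILS relative to untreated controls at the optimal dose. Weight change (test minus control) on day 5.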

[9] = tested on: L1210; experiment: Cytotoxicity against mouse L1210 cells assessed as cessation of growth in presence of uridine; assay type: functional, cell-based
[10] = tested on: L1210; experiment: Antitumor activity against mouse L1210 cells allografted in ip dosed mouse assessed as dose required for minimal activity administered every 6 hrs on day 1, 5 and 9 post tumor implantation; assay type: functional; details: read-out: MED; how it was run: as §1
[11] = tested on: L1210; experiment: Cytotoxicity against mouse L1210 cells assessed as cessation of growth in presence of cytidine; assay type: functional, cell-based
[12] = Drug degradation in lactated Ringer's solution at 25 degC after 4.7 hrs; assay type: physicochemical; details: read-out: Drug degradation
[13] = tested on: L1210; experiment: Antitumor activity against mouse L1210 cells allografted in ip dosed mouse assessed as dose required for minimal activity administered qd on day 1 post tumor implantation; assay type: functional; details: 24 h, read-out: MED; how it was run: as §1
[14] = Half life of the compound at 25 degC at pH 7 by HPLC analysis; assay type: physicochemical
[15] = tested on: L1210; experiment: Cytotoxicity against mouse L1210 cells assessed as cessation of growth; assay type: functional, cell-based
[16] = tested on: Mus musculus; experiment: Toxicity in ip dosed mouse allografted with mouse L1210 cells assessed as dose required for optimal activity administered qd from day 1 to day 9 post intracerebral tumor implantation; assay type: organism-based; details: in vivo; how it was run: as §1
[17] = tested on: Mus musculus; experiment: Toxicity in ip dosed mouse allografted with mouse L1210 cells assessed as dose required for optimal activity administered qd on day 1, 5 and 9 post tumor implantation; assay type: organism-based; details: in vivo; how it was run: as §1
[18] = tested on: L1210; experiment: Antitumor activity against mouse L1210 cells allografted in ip dosed mouse assessed as increase in life span at optimal dose administered every 6 hrs on day 1, 5 and 9 post tumor implantation relative to control; assay type: functional
How it was run: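 L1210 leukemia cells implanted ip in mice. Drug given ip in 0.9% saline: day 1 only (QD1); days 1, 5, 9 (Q4D); every 6 h on days 1, 5, 9 (Q4D(Q6H)); or days 1-9 (QD1-9). Dose-response run in twofold steps, dose in mg/kg per injection. % ILS versus untreated controls at the optimal dose. Toxicity taken as test minus control body-weight change on day 5.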

[19] = tested on: P388; experiment: Antitumor activity against mouse P388 cells allografted in ip dosed mouse assessed as dose required for minimal activity administered qd from day 1 to day 9 post tumor implantation; assay type: functional; details: read-out: MED; how it was run: as §1
[20] = tested on: B16; experiment: Antitumor activity against mouse B16 cells allografted in ip dosed mouse assessed as dose required for minimal activity administered qd from day 1 to day 9 post tumor implantation; assay type: functional; details: read-out: MED; how it was run: as §1
[21] = Solubility of the compound in water at pH 6; assay type: physicochemical
[22] = tested on: L1210; experiment: Antitumor activity against 5-azacytidine-resistant mouse L1210 cells allografted in ip dosed mouse assessed as change in body weight at optimal dose administered qd from day 1 to day 9 post tumor implantation measured on day 5 relative to control; assay type: functional
How it was run: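 Mice bearing tumour cells implanted ip (intracerebrally in the IC-L1210 system) got compound in 0.9% saline ip on the stated schedule, or orally to nonfasting animals in the PO-L1210 system. Day-1 dosing, per day, or every 6 h counted from implantation. The value is the difference in average body weight change (g) on day 5 between the optimal-dose group (T) and controls (C).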

[23] = Chemical stability in 1 N ammonium hydroxide solution at room temperature after 7 days; assay type: physicochemical; details: 168 h
How it was run: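 The compound was stored 7 days at room temperature in 1 N ammonium hydroxide, then recovered and checked as the free base.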

[24] = tested on: Mus musculus; experiment: Toxicity in ip dosed mouse allografted with 5-azacytidine-resistant mouse L1210 cells assessed as dose required for optimal activity administered qd from day 1 to day 9 post tumor implantation; assay type: organism-based; details: in vivo; how it was run: as §1

| Compound | selectivity ratio [1] | MAD [2] [mg/kg] | minimal effective dose [3] [mg/kg] | ILS [4] [%] | MAD [6] [mg/kg] | minimal effective dose [7] [mg/kg] | ILS [8] [%] | minimal effective dose [10] [mg/kg] | minimal effective dose [13] [mg/kg] | Activity [16] [mg/kg] | Activity [17] [mg/kg] | ILS [18] [%] | minimal effective dose [19] [mg/kg] | also measured |
| --- | --- | --- | --- | --- | --- | --- | --- | --- | --- | --- | --- | --- | --- | --- |
| Nc1ncn([C@@H]2O[C@H](CO)[C@@H](O)[C@H]2O)c(=O)n1 [AZACITIDINE] | 7.5 | 3 | 5 | 28 | 20 | 1.56 | 24 | 1.25 | 12.5 | 0.75 | 10 | 126 | 0.75 | Stability [5]: Unstable; Activity [9]: inactive; Activity [11]: inactive; degraded at 4.7 h [12]: 15%; half-life [14]: 48 h; Activity [15]: Active; minimal effective dose [20]: 1.5 mg/kg |
| Cl.NC1=NC(=O)N([C@@H]2O[C@H](CO)[C@@H](O)[C@H]2O)CN1 | 10 | 200 | 12.5 | 46 | 600 | 200 | 50 | 9.4 | 300 | 100 | 600 | 68 | 12.5 | solubility [21]: 40 mg/mL; Activity [22]: 0.1 g; Stability [23]: Stable; Activity [24]: 25 mg/kg |
